Experimental data: ChEMBL document CHEMBL1154674, “Synthesis and evaluation of three 18F-labeled aminophenylbenzothiazoles as amyloid imaging agents” (J Med Chem, 2009)

Assays:
Type in all cases: ADME, organism-based, Macaca mulatta
[1] = Drug level in normal rhesus monkey parietal cortex assessed as standard uptake value at 96.3 MBq, iv after 32.5 mins by microPET; settings: in vivo
[2] = Drug level in normal rhesus monkey parietal cortex assessed as standard uptake value at 96.3 MBq, iv after 42.5 mins by microPET; settings: in vivo
[3] = Drug level in normal rhesus monkey parietal cortex assessed as standard uptake value at 96.3 MBq, iv after 115 mins by microPET; settings: in vivo
[4] = Drug level in normal rhesus monkey parietal cortex assessed as standard uptake value at 96.3 MBq, iv after 165 mins by microPET; settings: in vivo, 2.75 h
[5] = Drug level in normal rhesus monkey thalamus assessed as standard uptake value at 96.3 MBq, iv after 1.5 mins by microPET; settings: in vivo, 0.025 h
[6] = Drug level in normal rhesus monkey thalamus assessed as standard uptake value at 96.3 MBq, iv after 135 mins by microPET; settings: in vivo, 2.25 h
[7] = Drug level in normal rhesus monkey pons assessed as standard uptake value at 96.3 MBq, iv after 1.5 mins by microPET; settings: in vivo, 0.025 h
[8] = Drug level in normal rhesus monkey pons assessed as standard uptake value at 96.3 MBq, iv after 32.5 mins by microPET; settings: in vivo
[9] = Drug level in normal rhesus monkey pons assessed as standard uptake value at 96.3 MBq, iv after 57.5 mins by microPET; settings: in vivo
[10] = Drug level in normal rhesus monkey pons assessed as standard uptake value at 96.3 MBq, iv after 65 mins by microPET; settings: in vivo
[11] = Drug level in normal rhesus monkey pons assessed as standard uptake value at 96.3 MBq, iv after 85 mins by microPET; settings: in vivo
[12] = Drug level in normal rhesus monkey pons assessed as standard uptake value at 96.3 MBq, iv after 125 mins by microPET; settings: in vivo
[13] = Drug level in normal rhesus monkey frontal cortex assessed as standard uptake value at 96.3 MBq, iv after 3.5 mins by microPET; settings: in vivo
[14] = Drug level in normal rhesus monkey thalamus assessed as standard uptake value at 81.2 MBq, iv after 145 mins by microPET; settings: in vivo
[15] = Drug level in normal rhesus monkey pons assessed as standard uptake value at 81.2 MBq, iv after 1.5 mins by microPET; settings: in vivo, 0.025 h
[16] = Drug level in normal rhesus monkey pons assessed as standard uptake value at 81.2 MBq, iv after 17.5 mins by microPET; settings: in vivo
[17] = Drug level in normal rhesus monkey parietal cortex assessed as standard uptake value at 81.2 MBq, iv after 27.5 mins by microPET; settings: in vivo
[18] = Drug level in normal rhesus monkey parietal cortex assessed as standard uptake value at 81.2 MBq, iv after 52.5 mins by microPET; settings: in vivo, 0.875 h
[19] = Drug level in normal rhesus monkey white matter assessed as standard uptake value at 81.2 MBq, iv after 37.5 mins by microPET; settings: in vivo, 0.625 h
[20] = Drug level in normal rhesus monkey thalamus assessed as standard uptake value at 81.2 MBq, iv after 3.5 mins by microPET; settings: in vivo
[21] = Drug level in normal rhesus monkey thalamus assessed as standard uptake value at 81.2 MBq, iv after 37.5 mins by microPET; settings: in vivo, 0.625 h
[22] = Drug level in normal rhesus monkey thalamus assessed as standard uptake value at 81.2 MBq, iv after 42.5 mins by microPET; settings: in vivo
[23] = Drug level in normal rhesus monkey frontal cortex assessed as standard uptake value at 81.2 MBq, iv after 95 mins by microPET; settings: in vivo
[24] = Drug level in normal rhesus monkey cerebellum assessed as standard uptake value at 81.2 MBq, iv after 135 mins by microPET; settings: in vivo, 2.25 h
Procedure, shortened: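 One normal rhesus monkey, each tracer given iv via the vena saphena (81.2, 96.3 or 109.4 MBq), with 1 day between tracer injections. Dynamic brain μPET over 180 min used frames of 5 × 60 s, 5 × 120 s, 9 × 300 s and 12 × 600 s. Images were reconstructed by filtered back projection with a RAMP filter. Regional time-activity curves were expressed as SUV.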

[25] = Drug level in normal rhesus monkey frontal cortex assessed as standard uptake value at 81.2 MBq, iv after 3.5 mins by microPET; settings: in vivo
[26] = Drug level in normal rhesus monkey frontal cortex assessed as standard uptake value at 81.2 MBq, iv after 6 mins by microPET; settings: in vivo, 0.1 h
[27] = Drug level in normal rhesus monkey frontal cortex assessed as standard uptake value at 152.9 MBq, iv after 2.5 mins by microPET; settings: in vivo
Procedure, shortened: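 Single normal rhesus monkey; tracer given iv via the vena saphena, 1 day apart from the other tracer injections. Dynamic μPET ran 90 min (5×60 s, 5×120 s, 9×300 s, 3×600 s). Images were reconstructed by filtered back projection with a RAMP filter. Regional time-activity curves were expressed as SUV.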

[28] = Drug level in normal rhesus monkey white matter assessed as standard uptake value at 152.9 MBq, iv after 47.5 mins by microPET; settings: in vivo
[29] = Drug level in normal rhesus monkey white matter assessed as standard uptake value at 152.9 MBq, iv after 75 mins by microPET; settings: in vivo, 1.25 h
[30] = Drug level in normal rhesus monkey thalamus assessed as standard uptake value at 152.9 MBq, iv after 57.5 mins by microPET; settings: in vivo
[31] = Drug level in normal rhesus monkey parietal cortex assessed as standard uptake value at 152.9 MBq, iv after 32.5 mins by microPET; settings: in vivo
[32] = Drug level in normal rhesus monkey pons assessed as standard uptake value at 109.4 MBq, iv after 3.5 mins by microPET; settings: in vivo
[33] = Drug level in normal rhesus monkey pons assessed as standard uptake value at 109.4 MBq, iv after 123 mins by microPET; settings: in vivo, 2.05 h
[34] = Drug level in normal rhesus monkey parietal cortex assessed as standard uptake value at 109.4 MBq, iv after 0.375 mins by microPET; settings: in vivo, 22 s
[35] = Drug level in normal rhesus monkey thalamus assessed as standard uptake value at 109.4 MBq, iv after 93 mins by microPET; settings: in vivo, 1.55 h
[36] = Drug level in normal rhesus monkey frontal cortex assessed as standard uptake value at 109.4 MBq, iv after 0.125 mins by microPET; settings: in vivo, 7 s
[37] = Drug level in normal rhesus monkey thalamus assessed as standard uptake value at 109.4 MBq, iv after 22.5 mins by microPET; settings: in vivo, 0.375 h
[38] = Drug level in normal rhesus monkey white matter assessed as standard uptake value at 109.4 MBq, iv after 0.875 mins by microPET; settings: in vivo, 52 s
[39] = Drug level in normal rhesus monkey white matter assessed as standard uptake value at 109.4 MBq, iv after 12.5 mins by microPET; settings: in vivo
[40] = Drug level in normal rhesus monkey white matter assessed as standard uptake value at 109.4 MBq, iv after 47.5 mins by microPET; settings: in vivo

## CN(C)c1ccc2nc(-c3ccc([18F])cc3)sc2c1
[1]
  SUV: 1.9
[2]
  SUV: 1.79
[3]
  SUV: 1.3
[4]
  SUV: 1.18
[5]
  SUV: 1.55
[6]
  SUV: 1.97
[7]
  SUV: 0.8
[8]
  SUV: 1.67
[9]
  SUV: 1.95
[10]
  SUV: 1.83
[11]
  SUV: 2.06
[12]
  SUV: 1.88
[13]
  SUV: 1.39

## CNc1ccc2nc(-c3ccc([18F])cc3)sc2c1
[14]
  SUV: 4.916
[15]
  SUV: 2.731
[16]
  SUV: 5.124
[17]
  SUV: 4.303
[18]
  SUV: 3.552
[19]
  SUV: 3.78
[20]
  SUV: 3.83
[21]
  SUV: 5.69
[22]
  SUV: 5.578
[23]
  SUV: 4.745
[24]
  SUV: 1.594
[25]
  SUV: 5.355
[26]
  SUV: 5.127

## [11CH3]Nc1ccc(-c2nc3ccc(O)cc3s2)cc1 [PITTSBURGH COMPOUND B]
[27]
  SUV: 1.133
[28]
  SUV: 0.943
[29]
  SUV: 0.828
[30]
  SUV: 0.88
[31]
  SUV: 1.081

## Nc1ccc2nc(-c3ccc([18F])cc3)sc2c1
[32]
  SUV: 3.33
[33]
  SUV: 4.99
[34]
  SUV: 0.34
[35]
  SUV: 5.05
[36]
  SUV: -0.06
[37]
  SUV: 5.55
[38]
  SUV: 1.16
[39]
  SUV: 3.01
[40]
  SUV: 3.53
